Source: ChEMBL document CHEMBL2311257, “Synthesis and antioxidant activity of thymol and carvacrol based Schiff bases” (Bioorg Med Chem Lett, 2013)
Values after ≈ are worked out from the molar mass of the structure shown. Active and inactive are the calls of the source. No cut-off for these calls is given here.

Legend:
Format in all cases: functional
[1] = system: Radical scavenging activity; assay: Antioxidant activity assessed as DPPH radical scavenging activity in chloroform solution at 25 ug/mL
[2] = system: Radical scavenging activity; assay: Antioxidant activity assessed as DPPH radical scavenging activity in chloroform solution at 10 ug/mL
[3] = system: Radical scavenging activity; assay: Antioxidant activity assessed as DPPH radical scavenging activity in chloroform solution at 50 ug/mL
[4] = system: Radical scavenging activity; assay: Antioxidant activity assessed as DPPH radical scavenging activity in ethanol solution
How it was run: (§1)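 Compound dissolved in ethanol, then ethanolic DPPH added. Incubated 30 min in the dark. DPPH decrease read as absorbance at 517 nm against an ethanol blank, with ascorbic acid as reference. % activity = [(A0 − Ai)/A0] × 100, where A0 is absorbance without compound and Ai with compound. IC50 taken from activity across concentrations.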

[5] = system: Radical scavenging activity; assay: Antioxidant activity assessed as DPPH radical scavenging activity in ethanol solution at 25 ug/mL; how it was run: as §1
[6] = system: Radical scavenging activity; assay: Antioxidant activity assessed as DPPH radical scavenging activity in ethanol solution at 10 ug/mL; how it was run: as §1
[7] = system: Radical scavenging activity; assay: Antioxidant activity assessed as DPPH radical scavenging activity in chloroform solution at 100 ug/mL
[8] = system: Radical scavenging activity; assay: Antioxidant activity assessed as DPPH radical scavenging activity in ethanol solution at 100 ug/mL; how it was run: as §1
[9] = Antioxidant activity assessed as ABTS radical scavenging activity at 5 ug/mL
How it was run: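 ABTS radical cation solution diluted in ethanol to an absorbance of 0.7–0.9 at 734 nm, 30 °C. Equal volume added to ethanolic compound solution (5 µg/mL). Absorbance read after 1 min and converted to percent inhibition.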

[10] = system: Radical scavenging activity; assay: Antioxidant activity assessed as DPPH radical scavenging activity in ethanol solution at 5 ug/mL; how it was run: as §1
[11] = system: Radical scavenging activity; assay: Antioxidant activity assessed as DPPH radical scavenging activity in ethanol solution at 50 ug/mL; how it was run: as §1
[12] = system: Radical scavenging activity; assay: Antioxidant activity assessed as DPPH radical scavenging activity in chloroform solution
[13] = system: Radical scavenging activity; assay: Antioxidant activity assessed as DPPH radical scavenging activity in chloroform solution at 5 ug/mL

| Compound | IC50 [4] [mg/L] | IC50 [12] [mg/L] | Activity [1] [%] | Activity [2] [%] | Activity [3] [%] | Activity [5] [%] | Activity [6] [%] | Activity [7] [%] | Activity [8] [%] | Activity [9] | Activity [10] [%] | Activity [11] [%] | Activity [13] [%] |
| --- | --- | --- | --- | --- | --- | --- | --- | --- | --- | --- | --- | --- | --- |
| Cc1cc(O)c(C(C)C)cc1/N=C/c1cc(Br)cc(Br)c1O | 12.76 (≈ 29.9 µM) | 19.19 (≈ 44.9 µM) | 68.3 | 45.1 | 78.1 | 75.9 | 44.2 | 85.3 | 88.7 | Active | 26.8 | 85.9 | 24.3 |
| Cc1cc(/N=C/c2cc(Br)c(O)c(Br)c2)c(C(C)C)cc1O | 7.85 (≈ 18.4 µM) | 12.6 (≈ 29.5 µM) | 69 | 45.4 | 85.8 | 74.6 | 47.6 | 91.3 | 95.2 | Active | 33.3 | 88.2 | 31.7 |
| Cc1cc(O)c(C(C)(C)C)cc1/N=C/c1cc(Br)c(O)c(Br)c1 | 7.55 (≈ 17.1 µM) | 10.69 (≈ 24.2 µM) | 78.5 | 50.3 | 85.7 | 82.8 | 49 | 95.3 | 95.8 | Active | 23.9 | 95.8 | 24.2 |
| Cc1cc(/N=C/c2ccccc2O)c(C(C)C)cc1O | 11.61 (≈ 43.1 µM) | 16.09 (≈ 59.7 µM) | 65.1 | 40.8 | 86.1 | 70.6 | 46.8 | 90.4 | 89.3 | Active | 33 | 79.9 | 32.6 |
| Cc1cc(/N=C/c2ccc(O)cc2)c(C(C)C)cc1O | 9.76 (≈ 36.2 µM) | 15.13 (≈ 56.2 µM) | 66.2 | 42.8 | 75.9 | 70.4 | 48.6 | 88.1 | 92.2 | Active | 33.7 | 82.9 | 36.1 |
| COc1cc(/C=N/c2cc(C)c(O)cc2C(C)C)cc(OC)c1 | 22.02 (≈ 70.3 µM) | 25.79 (≈ 82.3 µM) | 61.7 | 39.3 | 79.1 | 65.7 | 40.7 | 88.4 | 85.8 | Active | 27.5 | 74.2 | 20.4 |
| Cc1cc(O)c(C(C)(C)C)cc1/N=C/c1ccccc1O | 10.54 (≈ 37.2 µM) | 14.36 (≈ 50.7 µM) | 70 | 48.6 | 85.7 | 69.6 | 51 | 90.9 | 90.7 | Active | 29 | 86.4 | 24.9 |
| Cc1cc(O)c(C(C)C)cc1/N=C/c1ccccc1O | 11.79 (≈ 43.8 µM) | 14.77 (≈ 54.8 µM) | 70.6 | 47.1 | 88.1 | 70.7 | 49.3 | 91 | 88.3 | Active | 29.2 | 82 | 23.9 |
| COc1cc(/C=N/c2cc(C(C)C)c(O)cc2C)cc(OC)c1 | 26.71 (≈ 85.2 µM) | 25.47 (≈ 81.3 µM) | 59.5 | 37 | 84.2 | 62.9 | 40.4 | 89.1 | 78.4 | Active | 24.5 | 71.5 | 21.8 |
| COc1ccc(/C=N/c2cc(C(C)C)c(O)cc2C)cc1OC | 18.66 (≈ 59.5 µM) | 19.12 (≈ 61 µM) | 72 | 41.9 | 85.2 | 73.4 | 43.3 | 88.9 | 89.4 | Active | 19.7 | 84.1 | 20.6 |
| COc1cc(/C=N/c2cc(C)c(O)cc2C(C)C)cc(OC)c1OC | 19.05 (≈ 55.5 µM) | 25.2 (≈ 73.4 µM) | 64.2 | 41.8 | 75.7 | 66.1 | 45.7 | 88 | 87.4 | Active | 26.4 | 76.5 | 19.7 |
| COc1ccc(/C=N/c2cc(C(C)(C)C)c(O)cc2C)cc1OC | 17.03 (≈ 52 µM) | 22.05 (≈ 67.3 µM) | 72 | 35.3 | 82.1 | 62.2 | 49 | 87.1 | 90 | Active | 27.4 | 81.9 | 22.6 |
| Cc1cc(O)c(C(C)(C)C)cc1/N=C/c1ccc(O)cc1 | 8.77 (≈ 30.9 µM) | 14.26 (≈ 50.3 µM) | 63.3 | 49.6 | 82.3 | 70.9 | 50.8 | 92.6 | 94.6 | Active | 31 | 89.3 | 31 |
| Cc1cc(O)c(C(C)(C)C)cc1/N=C/c1cc(Br)cc(Br)c1O | 11.45 (≈ 26 µM) | 13.46 (≈ 30.5 µM) | 76.4 | 45.2 | 86.1 | 72.7 | 48.2 | 90.7 | 90.1 | Active | 26.7 | 88.8 | 24.6 |

The next lines start with results.

| IC50 [4] [mg/L] | IC50 [12] [mg/L] | Compound | Activity [1] [%] | Activity [2] [%] | Activity [3] [%] | Activity [5] [%] | Activity [6] [%] | Activity [7] [%] | Activity [8] [%] | Activity [9] | Activity [10] [%] | Activity [11] [%] | Activity [13] [%] |
| --- | --- | --- | --- | --- | --- | --- | --- | --- | --- | --- | --- | --- | --- |
| 12.54 (≈ 44.3 µM) | 15.79 (≈ 55.7 µM) | COc1ccc(/C=N/c2cc(C(C)C)c(O)cc2C)cc1 | 74.1 | 44.6 | 87.7 | 77.5 | 43.3 | 90.2 | 88.5 | Active | 27.3 | 85 | 21.8 |
| 18.12 (≈ 57.8 µM) | 20.1 (≈ 64.1 µM) | COc1ccc(/C=N/c2cc(C)c(O)cc2C(C)C)cc1OC | 64.2 | 43 | 82.3 | 67.5 | 44.1 | 89.8 | 87.8 | Active | 29.1 | 75.5 | 25.4 |
| 13.5 (≈ 47.6 µM) | 16.24 (≈ 57.3 µM) | COc1ccc(/C=N/c2cc(C)c(O)cc2C(C)C)cc1 | 67.1 | 41 | 78.4 | 69.2 | 47.5 | 88.7 | 89.5 | Active | 30.9 | 78.9 | 34.2 |
| 20.2 (≈ 61.7 µM) | 19.62 (≈ 59.9 µM) | COc1cc(/C=N/c2cc(C(C)(C)C)c(O)cc2C)cc(OC)c1 | 67.9 | 36.8 | 86.6 | 66.1 | 43.8 | 89.5 | 80.4 | Active | 26.3 | 76.9 | 27 |
| 13.92 (≈ 46.8 µM) | 17.55 (≈ 59 µM) | COc1ccc(/C=N/c2cc(C(C)(C)C)c(O)cc2C)cc1 | 82.6 | 36.3 | 87.3 | 65 | 50 | 89.8 | 90.6 | Active | 29.2 | 83.4 | 19.7 |
| 8.33 (≈ 19.5 µM) | 17.98 (≈ 42.1 µM) | Cc1cc(O)c(C(C)C)cc1/N=C/c1cc(Br)c(O)c(Br)c1 | 69.2 | 46.1 | 77.4 | 78.7 | 51.8 | 90.1 | 95.2 | Active | 24.1 | 92.3 | 25.2 |
| 22.96 (≈ 66.9 µM) | 22.03 (≈ 64.1 µM) | COc1cc(/C=N/c2cc(C(C)C)c(O)cc2C)cc(OC)c1OC | 68.2 | 39.8 | 82.9 | 65.4 | 41.6 | 89.9 | 83.1 | Active | 26 | 73.3 | 20.7 |
